# Rows were chosen to be rich in hits. Some 2% of all compounds tested hit in one or more screens of this group.
# FLuc inh counter – inhibits firefly luciferase, flagging false hits in luciferase inhibition screens. ATPLite firefly luciferase biochemical luminescence, 10 min. inhibition, % at 10 µM. AID 1006. 1.5% of 200,000 active;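 active means inhibition above about 50% when tested at 10 µM, limit read from the data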
# Target sequence (P08659 whole entry, looked up): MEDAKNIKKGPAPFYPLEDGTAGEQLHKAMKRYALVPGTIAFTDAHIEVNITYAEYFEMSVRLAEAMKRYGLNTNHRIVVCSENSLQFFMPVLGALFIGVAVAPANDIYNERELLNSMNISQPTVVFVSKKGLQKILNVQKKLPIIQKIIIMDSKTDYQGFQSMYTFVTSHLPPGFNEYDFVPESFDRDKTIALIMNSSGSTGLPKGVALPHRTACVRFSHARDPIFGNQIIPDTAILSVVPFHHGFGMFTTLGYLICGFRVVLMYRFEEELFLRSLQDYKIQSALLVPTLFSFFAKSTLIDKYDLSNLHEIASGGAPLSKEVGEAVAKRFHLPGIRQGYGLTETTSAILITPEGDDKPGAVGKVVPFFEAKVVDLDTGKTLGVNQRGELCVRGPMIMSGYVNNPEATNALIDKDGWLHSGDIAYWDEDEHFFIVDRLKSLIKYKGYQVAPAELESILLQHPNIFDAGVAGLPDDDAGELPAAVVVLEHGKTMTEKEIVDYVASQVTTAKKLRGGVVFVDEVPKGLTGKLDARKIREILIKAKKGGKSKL
# HSP90 refold inh – blocks HSP90-mediated luciferase refolding in reticulocyte lysate; Rabbit reticulocyte lysate, luciferase refolding luminescence, 3 h; inhibition, % at 5.6 µM; 0.91% of 290,000 active; AID 1789;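 active means inhibition above the screen-wide mean plus 3 SD, computed separately per campaign, cut at about 16% in these data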;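 further: 0% = DMSO wells and 100% = 60 µM geldanamycin wells; inhibitors lower the luminescence because luciferase stays unfolded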
# C8 TRAIL sens – caspase-8 TRAIL sensitization. AID 624354. 1% of 360,000 active. inhibition (viability loss, TRAIL sensitization), % at 10 µM. NB7+C8 cells + TRAIL, ATPlite viability luminescence;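 active means compounds causing at least 50% loss of cell viability in the single-dose screen, relative to plate controls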
# FLuc act counter – affects firefly luciferase, flagging false hits in luciferase stimulation screens | P08659 | ATPlite luciferase biochemical, luminescence, 10 min; 0 = ATP-free wells, 1 = DMSO control | activation factor at 10 µM | 200,000 tested, under 10 active;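 active means luciferase activation factor, scaled between plate controls, of at least 2 with compound at 10 µM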
#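 System: cell-free luciferase reagent; medium: PBS as buffer for the ATP substrate; doses: test compounds dosed from 2 mM stocks in 100% DMSO; incubation: 10 min, room temperature; measured by: luminescence from luciferase reaction; read-out: luciferase activation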
# PPC-1+TRAIL kill – compounds killing PPC-1 cancer cells with TRAIL present (potentiator screen, no TRAIL-free arm). PPC-1 cells + TRAIL, ATPLite viability luminescence. cell killing (% activity), % at 4 µM or 5 µM. 0.41% of 220,000 active;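 active means cell killing above 50% in the first pass at 4 µM, then a duplicate retest at 5 µM averaging 50% or more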;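 further: plate controls were cells with TRAIL plus DMSO for no effect and medium-only wells lacking cells for full effect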
# PPC-1 tox – PPC-1 cell cytotoxicity. PPC-1 viability, ATPlite luminescence, overnight. cytotoxicity, % at 5 µM. shares compounds with PPC-1+TRAIL kill. 50% of 1,200 active;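 active means reconfirmed compounds whose average cytotoxicity reaches 50% or more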;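 further: 0% = DMSO-treated cells and 100% = wells holding medium but no cells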
# HSP90 confirm – HSP90 inhibition, confirmation assay; shares compounds with HSP90 refold inh; rabbit reticulocyte lysate, luciferase refolding luminescence, 3 h; inhibition, % at 5.9 µM; 64% of 2,300 active; in the data active means inhibition above about 18%;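 further: 0% = vehicle wells and 100% = reference inhibitor wells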
# luciferase ctr – counter-screen for HSP90 inhibitors: inhibitors of firefly luciferase. shares compounds with HSP90 refold inh. purified native firefly luciferase, luminescence. inhibition, % at 5.9 µM. 48% of 2,300 active;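 active means inhibition above the mean inhibition of all tested sample wells plus 3 SD, cut at about 10% in these data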;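 further: 0% = DMSO with luciferase and 100% = wells lacking luciferase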
# * = called active by the depositor; · = no result shown.
SMILES,FLuc inh counter,HSP90 refold inh,C8 TRAIL sens,FLuc act counter,PPC-1+TRAIL kill,PPC-1 tox,others
COCCNC(=O)C1CCCN(C(=O)c2ccc3ccccc3n2)CC1 (centres undefined),·,·,-2,·,·,·,
Cc1ccc2nc(NC(=O)c3ccc(Cl)s3)sc2c1,35,-6,42,0.6,9,10,
COc1ccc(C(=O)c2coc(-c3ccccc3C(=O)O)c2C(=O)O)cc1,-3,0,-20,1,7,·,
COc1ccc(-c2nc3ccccc3s2)cc1O,91*,38*,82*,0.1,83*,84*,HSP90 confirm=78*;luciferase ctr=72*
O=C(Nc1nccs1)c1cnccn1,-5,0,-2,1.1,8,8,
COCCNC(=O)C1(C)CCN(C(=O)c2oc3ccccc3c2C)C1 (centres undefined),·,·,1,·,·,·,
C[C@H](O)[C@@H]1CN2CCc3c([nH]c4ccccc34)[C@@H]2C[C@@H]1N(C)C(=S)Nc1ccc(C#N)cc1,·,·,-13,·,·,·,
COc1ccc(C(=O)O/N=C(\N)c2ccccc2)c(OC)c1,49,51*,50,0.5,36,34,HSP90 confirm=37*;luciferase ctr=26*
Cc1ccc(C(=O)Nc2cc(C)c(OCC(=O)N3CCOCC3)c(C)c2)cc1,88*,8,83*,0.1,79*,79*,
Clc1cccc(-c2nc(-c3ccccn3)no2)c1,93*,57*,77*,0.1,70*,66*,HSP90 confirm=82*;luciferase ctr=76*
CCN1CCN(Cc2ccc(NC(=O)c3cc(NC(=O)C(=O)c4c[nH]c5ccccc45)cc(OC)c3)cc2C(F)(F)F)CC1,·,·,93*,·,17,20,
CCc1nnc(NC(=O)CSc2nc(C)cc(C)c2C#N)s1,18,0,73*,0.8,74*,74*,
c1ccc(-c2nc(-c3ccccn3)no2)cc1,90*,46*,75*,0.1,72*,66*,HSP90 confirm=80*;luciferase ctr=70*
CCOC(=O)Nc1ccc(S(=O)(=O)NCCCN2CCOCC2)cc1,-6,-1,-1,1.1,9,6,
Cc1ccc(N/C(N)=N/c2nc(C)cc(N3CCCCC3)n2)c(C)c1,-5,-1,40,1,20,22,
COc1ccc(C(C)(O)c2nc(-c3cnc4ccccc4c3)cs2)cc1 (centres undefined),·,·,14,·,·,·,
O=C1C=C(c2ccc(CO)cc2)C[C@@H](c2ccc(F)cc2)C1,·,·,11,·,·,·,
Cc1ccnc(NC(=O)CNC(=O)c2sc3ccccc3c2Cl)c1,·,·,-1,·,·,·,
C/C(=N\NC(=O)c1n[nH]c2c1CCC2)c1cccs1,·,33*,80*,·,68*,67*,HSP90 confirm=84*;luciferase ctr=72*
CC(C)CCNC(=O)C(c1ccc(O)cc1)N(Cc1ccco1)C(=O)CCC(=O)Nc1nccs1 (centres undefined),·,-3,-10,·,·,·,
Cc1cc(Cl)c2oc(C(=O)N(C)Cc3ccon3)c(C)c2c1,·,1,-24,·,·,·,
COc1ccc(C(=O)Nc2cccc(OC(=O)c3ccc(C)c(C)c3)c2)cc1,3,-2,7,1,21,22,
CC(C)(C)C(=O)Nc1ccc(N=Nc2ccccc2)cc1,90*,71*,82*,0.1,62*,68*,HSP90 confirm=79*;luciferase ctr=74*
O=C(NNC(=O)c1cc(S(=O)(=O)N2CCOCC2)c(Cl)cc1Cl)c1ccccc1F,·,·,4,·,·,·,
COc1cccc(-c2cc(C(=O)Nc3cccc(O)c3)no2)c1,83*,18*,70*,0.2,56*,55*,HSP90 confirm=64*;luciferase ctr=57*
SMILES,FLuc inh counter,HSP90 refold inh,C8 TRAIL sens,FLuc act counter,PPC-1+TRAIL kill,PPC-1 tox,others
CC(C)CNC(=O)CSc1nnc(-c2ccc(Cl)cc2)n1N,-3,0,-3,1,20,·,
CCOC(=O)N1CCC(NC(=O)c2cc3c(=O)[nH]c4ccccc4c3n2C)CC1,-5,-1,-5,1,-20,·,
CCCNC(=O)c1ccc(-c2nc3ccccc3s2)s1,90*,22*,83*,0.1,70*,77*,HSP90 confirm=68*;luciferase ctr=60*
CCc1cccc(OCC(=O)Nc2ccc(S(=O)(=O)Nc3ccccn3)cc2)c1,-6,-2,-1,1.1,6,8,
Cc1ccc(C)c(S(=O)(=O)Nc2ccc(C(N)=O)cc2)c1,-5,-3,-1,1.1,-1,·,
COc1ccc(C(=O)Nc2ccc(NC(=O)c3ccccn3)cn2)cc1,·,-1,10,·,·,·,
Cc1ccc(NC(=O)CCNC(=O)c2ccc([N+](=O)[O-])cc2)cc1C,·,-2,-8,·,·,·,
CSCCNC(=O)C1(C)CCN1C(=O)C/C=C/c1ccccc1 (centres undefined),·,·,-14,·,·,·,
O=C(N/N=C/c1ccc(Cl)c([N+](=O)[O-])c1)c1cc(-c2ccc3c4c(cccc24)CC3)n[nH]1,·,0,10,·,42,33,
CSS(=O)(=O)c1cccc2cccnc12,·,5,-13,·,-9,·,
c1ccc(-c2ncc(CSc3nncn3-c3ccccc3)s2)cc1,-1,-7,13,1,-12,·,
C/C(=N\Nc1nc2ccccc2[nH]1)c1ccc(N2CCOCC2)cc1,94*,19*,73*,0.1,71*,71*,HSP90 confirm=1;luciferase ctr=-12
CC(C)(C)c1ccc(NC(=O)CON=C(N)c2ccccc2)cc1,·,·,-1,·,·,·,
Cc1ccc(-c2nc(-c3ccccn3)no2)cc1,97*,94*,92*,0,93*,92*,HSP90 confirm=98*;luciferase ctr=94*
Cc1ccc2nc(NC(=O)c3ccccn3)sc2c1,95*,61*,91*,0,91*,89*,HSP90 confirm=94*;luciferase ctr=88*
Fc1ccc(CO/N=C/C2=C(Cl)c3ccccc3CC2)cc1,-3,10,-6,1,3,-5,
COCCN1C(=O)c2ccc(C(=O)NCc3cccnc3)cc2C1=O,-3,1,4,1,-1,12,
NNC(=O)c1cc2c(s1)CCCCCC2,-5,-2,-15,1.1,-6,-1,
Cc1cc(C(=O)Nc2ccc(Cl)cc2)c(C)n1-c1ccccc1,·,81*,83*,·,83*,79*,HSP90 confirm=81*;luciferase ctr=80*
Oc1ccccc1-c1nc2cnccn2c1Nc1ccc2c(c1)OCCO2,0,4,-19,1,4,-1,
O=c1c(O)c(-c2cccs2)oc2ccccc12,-5,2,-1,1.1,12,·,
c1ccc(-n2ncc3c(N4CCCCC4)ncnc32)cc1,89*,56*,86*,0.1,80*,79*,HSP90 confirm=80*;luciferase ctr=74*
Cn1cc(CC(=O)N2CCN(c3ccc(Cl)cc3)CC2)c2ccccc21,-2,-1,-19,1,-8,3,
